Results taken from EPA's CvTdb concentration-time database.
Where “and” joins values, the source holds several entries; their conditions need not be identical. Equal values may be shown once.

Key:
human [1] = assay: concentration in blood after dosing
Method in brief: (§1)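 Data points giving concentration or amount against time came from published in vivo toxicokinetic studies and from two structured collections. PubMed searching, classifier screening and manual review located the studies. Most points were digitised from plot screenshots using WebPlotDigitizer, the rest were copied from tables, and all keep their reported units.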

rat = assay: concentration in blood after dosing
human [2] = assay: concentration in expired air after dosing; settings: dosed: methyl tert-butyl ether, 15 mg, oral, male
Method in brief: as §1

human [3] = assay: concentration in blood after dosing; negative times count back from the end of exposure; settings: inhalation
Method in brief: as §1

Clc1ccccc1 [chlorobenzene]
human [1], dosed: chlorobenzene, 10 ppm, inhalation, duration: 8 hr
Settings | concentration in blood
8.065 h | 182 ng/mL
8.199 h | 192 ng/mL and 167 ng/mL and 100 ng/mL
8.252 h | 145 ng/mL
8.284 h | 200 ng/mL
8.434 h | 120 ng/mL
8.451 h | 158 ng/mL
8.532 h | 65.3 ng/mL
8.536 h | 158 ng/mL and 140 ng/mL
8.617 h | 112 ng/mL
8.633 h | 109 ng/mL
8.82 h | 107 ng/mL
8.872 h | 128 ng/mL and 140 ng/mL and 51.8 ng/mL
9.018 h | 102 ng/mL
9.124 h | 119 ng/mL
9.201 h | 49.6 ng/mL and 92.9 ng/mL
9.205 h | 119 ng/mL
9.387 h | 98.1 ng/mL
9.533 h | 78.8 ng/mL and 44.2 ng/mL
9.537 h | 108 ng/mL
9.582 h | 100 ng/mL
9.87 h | 96 ng/mL and 69.7 ng/mL and 42.1 ng/mL
10.2 h | 40.5 ng/mL and 77.5 ng/mL and 91.3 ng/mL
10.53 h | 50.2 ng/mL and 63.4 ng/mL and 71.5 ng/mL
10.86 h | 41.7 ng/mL
10.87 h | 58.7 ng/mL and 66.2 ng/mL
11.2 h | 60.9 ng/mL

CCCCCCCCCC [decane]
rat, dosed: decane, 1200 ppm, inhalation, duration: 4 hr
Settings | concentration in blood [µg/g]
0.51 h | 0.855
0.5118 h | 1.32
0.5126 h | 1.61
0.5141 h | 0.232
1.018 h | 0.402
1.021 h | 0.836
1.022 h | 1.06
1.023 h | 1.4
2.003 h | 0.669
2.007 h | 0.196
2.01 h | 0.37
2.011 h | 0.451
3.997 h | 0.455
4.002 h | 0.176
4.003 h | 0.21
5.5 min | 4.98
335 s | 6.97
338 s | 8.67

COC(C)(C)C [methyl tert-butyl ether]
dosed: methyl tert-butyl ether
Settings | concentration in blood [nM]
human [1], 0.01 h, 38.7 ppm, inhalation, duration: 4 hr | 6650
human [1], 2 h, 4.5 ppm, inhalation, duration: 4 hr | 643
human [1], 2.004 h, 38.7 ppm, inhalation, duration: 4 hr | 2100
human [1], 3.94 h, 4.5 ppm, inhalation, duration: 4 hr | 354
human [1], 3.996 h, 38.7 ppm, inhalation, duration: 4 hr | 1020
human [1], 6.01 h, 4.5 ppm, inhalation, duration: 4 hr | 174
human [1], 6.012 h, 38.7 ppm, inhalation, duration: 4 hr | 606
human [1], 7.951 h, 4.5 ppm, inhalation, duration: 4 hr | 84
human [1], 8.029 h, 38.7 ppm, inhalation, duration: 4 hr | 395
human [1], 10.04 h, 38.7 ppm, inhalation, duration: 4 hr | 328
human [1], 12.06 h, 38.7 ppm, inhalation, duration: 4 hr | 253
human [1], 22 s, 4.5 ppm, inhalation, duration: 4 hr | 1930
human [3], 0.2914 h, 25 ppm, duration: 4 hr, male | 7860
human [3], 0.5342 h, 25 ppm, duration: 4 hr, male | 6550
human [3], 0.9123 h, 25 ppm, duration: 4 hr, male | 5510
human [3], 2.155 h, 25 ppm, duration: 4 hr, male | 3310
human [3], 6.883 h, 25 ppm, duration: 4 hr, male | 651
human [3], 20.1 h, 25 ppm, duration: 4 hr, male | 40

human [1], dosed: methyl tert-butyl ether, oral
Settings | concentration in blood [nM]
0.9725 h, 5 mg | 99.4
1.015 h, 15 mg | 685
1.991 h, 5 mg | 41.1
2.004 h, 15 mg | 276
2.918 h, 15 mg | 108
2.982 h, 5 mg | 27.2
3.947 h, 5 mg | 18.7
4.008 h, 15 mg | 82
5.952 h, 5 mg | 13.1
5.987 h, 15 mg | 47.1
7.932 h, 5 mg | 11.7
7.966 h, 15 mg | 26.4
9.937 h, 5 mg | 10.1
9.945 h, 15 mg | 23.3
12 h, 15 mg | 13
12.02 h, 5 mg | 8.99

human [2]
Settings | concentration in expired air [nM]
0.1656 h | 77
0.3208 h | 77
0.5071 h | 51.41
0.6649 h | 33.25
0.8305 h | 28.15
0.9935 h | 21.17
1.508 h | 12.95
1.995 h | 9.141
2.999 h | 6.25
3.99 h | 2.876
4.996 h | 2.574
5.99 h | 1.41

human [3], dosed: methyl tert-butyl ether, 25 ppm, duration: 4 hr, male, during exposure
Settings | concentration in blood [nM]
-4 h | 117
-3.335 h | 6640
-2.225 h | 7880
-1.277 h | 9780
-0.1674 h | 10600

COc1ccccc1N=Nc1c(O)ccc2ccccc12 [Solvent red1]
rat, dosed: Solvent red1, 20 mg/kg, oral, Sprague Dawley
Settings | concentration in blood [ng/mL]
0.2399 h | 122
0.4077 h | 341
0.7668 h | 990
1.067 h | 510
1.606 h | 274
2.085 h | 139
2.561 h | 90.5
3.615 h | 46.4
4.567 h | 15.8
5.518 h | 10.3
7.58 h | 8.35
9.583 h | 4.6
13.09 h | 4.34
18.04 h | 1.27
24.03 h | 0.824
251 s | 2.62

CC(C)(C)O [tert-butanol]
human [3], dosed: methyl tert-butyl ether, 25 ppm, duration: 4 hr, male
Settings | concentration in blood [nM]
0.1966 h | 14800
0.4673 h | 15100
0.8191 h | 15400
2.091 h | 14800
6.879 h | 11600
20.02 h | 4270

human [3], dosed: methyl tert-butyl ether, 25 ppm, duration: 4 hr, male, during exposure
Settings | concentration in blood [nM]
-3.999 h | 10.2
-3.435 h | 3360
-2.296 h | 6170
-1.076 h | 10400
-0.2367 h | 13100

ClCCl [methylene chloride]
rat, dosed: methylene chloride, 125 mg/kg, oral, male, Wistar
Settings | concentration in blood [ng/mL]
0.1027 h | 114000
0.1096 h | 35700
0.1406 h | 101000
0.1438 h | 37300
0.1715 h | 96200
0.1781 h | 38700
0.2228 h | 93900
0.2329 h | 39900
0.2708 h | 88100
0.2808 h | 41000
0.3223 h | 79600
0.3356 h | 39800
0.3704 h | 71100
0.3836 h | 38300
0.4252 h | 65400
0.4315 h | 34600
0.5041 h | 57100
0.5205 h | 36100
0.7539 h | 41600
0.7671 h | 27600
1.007 h | 31400
1.014 h | 24000
1.5 h | 16900
1.514 h | 14900
2.002 h | 8750
2.014 h | 9350
2.498 h | 3470
2.514 h | 11300
3.014 h | 9840
3.507 h | 6900
4.007 h | 5980
4.507 h | 4860
5 h | 1820
129 s | 59800
173 s | 15700
247 s | 29800
248 s | 101000

rat, dosed: methylene chloride, dermal, duration: 4 hr, male, Fischer-344
Settings | concentration in blood [ng/mL]
0.5086 h, 100000 ppm | 57300
0.5196 h, 60000 ppm | 29800
0.5257 h, 30000 ppm | 11300
1.007 h, 100000 ppm | 67300
1.008 h, 60000 ppm | 45900
1.013 h, 30000 ppm | 21100
1.988 h, 100000 ppm | 79800
1.99 h, 60000 ppm | 43400
1.996 h, 30000 ppm | 30000
2.977 h, 100000 ppm | 97700
2.987 h, 60000 ppm | 44700
2.989 h, 30000 ppm | 29800
3.973 h, 100000 ppm | 98100
3.974 h, 60000 ppm | 52200
3.978 h, 30000 ppm | 23600

concentration in blood [ng/mL], human [3], dosed: methylene chloride, duration: 6 hr
Settings | 1.928 h | 2.051 h | 5.959 h | 6.02 h | 16.03 h | 16.07 h | 23.99 h | 276 s
100 ppm | – | 155 | 62.4 | – | 12 | – | – | –
350 ppm | 899 | – | – | 342 | – | 77.4 | 36 | 5760

concentration in blood [ng/mL], human [3], dosed: methylene chloride, duration: 6 hr, during exposure
Settings | -58 s | -2.95 h | -2.858 h
100 ppm | 1020 | 1090 | –
350 ppm | – | – | 5830

CCOC(C)(C)C [ethyl tert-butyl ether]
concentration in blood [nM], human [1], dosed: ethyl tert-butyl ether, inhalation, duration: 4 hr
Settings | 2.045 h | 4.023 h | 4.057 h | 6.068 h | 7.977 h | 9.972 h | 11.98 h | 23.9 h | 61 s | 184 s
4.5 ppm | 371 | 117 | – | – | – | – | – | – | 1320 | –
40.6 ppm | 3350 | – | 1940 | 1750 | 941 | 1100 | 762 | 171 | – | 12000

BrCBr [dibromomethane]
rat, dosed: dibromomethane, dermal, duration: 4 hr, male, Fischer-344
Settings | concentration in blood [ng/mL]
0.4941 h, 500 ppm | 965
0.5004 h, 5000 ppm | 8990
0.5042 h, 10000 ppm | 34200
0.5051 h, 1000 ppm | 1170
0.9982 h, 500 ppm | 1280
0.9999 h, 5000 ppm | 14700
1.004 h, 10000 ppm | 55200
1.005 h, 1000 ppm | 2090
2.005 h, 500 ppm | 1290
2.007 h, 1000 ppm | 2720
2.011 h, 10000 ppm | 90100
2.014 h, 5000 ppm | 30000
2.998 h, 1000 ppm | 3020
2.998 h, 10000 ppm | 120000
3 h, 500 ppm | 1150
3.005 h, 5000 ppm | 38200
4.005 h, 1000 ppm | 3130
4.005 h, 10000 ppm | 142000
4.007 h, 500 ppm | 1280
4.017 h, 5000 ppm | 44900
